FID counter: compounds displacing fluorescent DNA intercalator, primary screen, artefact control for HCV NS3 helicase inhibitor project, biochemical, FID fluorescence. DNA fluorescent intercalator displacement. inhibition, % at 7.9 µM. 290,000 tested, 0.17% active; in the data active = inhibition above about 37%;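 also: 0% = vehicle and 100% = reference compound; higher means more ethidium bromide displaced from hairpin DNA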
RBBP9 inhibitor: human RBBP9 inhibitors, primary screen, biochemical, fluorescence polarization, FP-Rh probe, HTS; recombinant RBBP9; inhibition, % at 7.94 µM; 220,000 tested, 0.2% active;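 active = inhibition above the campaign mean of all tested compounds plus 3 SD, cut at about 14% in these data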;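 also: plate controls were DMSO wells with RBBP9 for no effect and wells lacking RBBP9 protein for full effect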
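Test system – recombinant human RBBP9 · Input – RBBP9 2.5 µM in dispensing solution, pre-mixing · Medium – Tris buffer pH 8.0, NaCl, Pluronic · Schedule – preincubation 30 min plus labeling 45 min at 25 °C · Measured by – fluorescence polarization · Measure – % inhibition · Controls – DMSO and no-protein wells · Replicates – one well per compound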
Rad51 HR inh: human RAD51 strand exchange inhibitors, primary screen, biochemical, fluorescence. hRad51 DNA strand exchange, fluorescence dequenching. 200,000 tested, 0.085% active. inhibition, % at 10 µM. AID 1385, 2008;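 active = inhibition above 40% at the single screening dose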;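 also: 0% = DMSO control wells and 100% = blanks with heterologous ssDNA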
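Material: hRad51 filaments on single-stranded DNA; Reagent: Donor/quencher-labelled 47-bp dsDNA substrate; Compound: 10 µM final, single point; Schedule: 37 °C 15-min filament assembly, 30-min compound preincubation, 15-min exchange; Technique: FRET fluorescence, excitation 485 nm, emission 520 nm; Benchmarks: control wells and blank wells on each plate.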
Wee1 degr inh: Wee1 degradation inhibitors, primary screen, cell-based, HeLa, Wee1K328M-luciferase, luminescence; HeLa Luc-Wee1K328M stability; 100% = proteasome inhibitor MG132 effect; reporter increase, % at 5 µM; 220,000 tested, 1.2% active; AID 1321, 2008;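 active = activation above the mean of all tested compounds plus 3 SD, set per screening run, cut at about 8.8% in these data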;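 also: cells exposed to compound for 20 h before luminescence read; 0% = DMSO alone and 100% = MG132 at 30 µM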
Target sequence (P30291 whole entry K328M): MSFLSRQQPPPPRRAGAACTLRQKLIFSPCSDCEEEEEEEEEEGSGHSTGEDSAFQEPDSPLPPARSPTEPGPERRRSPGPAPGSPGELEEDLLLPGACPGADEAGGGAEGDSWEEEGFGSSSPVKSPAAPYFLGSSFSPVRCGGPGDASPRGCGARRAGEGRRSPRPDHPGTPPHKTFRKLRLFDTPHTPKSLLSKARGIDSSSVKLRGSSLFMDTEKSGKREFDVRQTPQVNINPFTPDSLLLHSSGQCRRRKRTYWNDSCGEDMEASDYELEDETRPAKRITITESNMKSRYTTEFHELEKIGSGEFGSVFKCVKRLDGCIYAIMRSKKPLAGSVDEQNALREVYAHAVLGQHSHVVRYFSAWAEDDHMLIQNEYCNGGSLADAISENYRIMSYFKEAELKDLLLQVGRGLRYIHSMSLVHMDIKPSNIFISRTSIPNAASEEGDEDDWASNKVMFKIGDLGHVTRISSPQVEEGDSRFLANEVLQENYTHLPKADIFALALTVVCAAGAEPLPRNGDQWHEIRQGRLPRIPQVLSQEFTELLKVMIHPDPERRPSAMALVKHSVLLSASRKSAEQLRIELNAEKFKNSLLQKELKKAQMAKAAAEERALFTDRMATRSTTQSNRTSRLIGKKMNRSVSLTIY
Active calls of the source: *. The list is not random: actives were taken first. Their share in the collection is about 1.2%.

What do the screens show for `C#CCOCCOCCOCCNc1nc(N2CCN(C(=O)[C@H]([C@@H](C)CC)n3cc([C@@H](N)Cc4ccc(O)cc4)nn3)CC2)nc(N2CCN(C(=O)[C@H](Cc3ccc(O)cc3)n3cc([C@@H](N)CC(C)C)nn3)CC2)n1`?
FID counter: 36; RBBP9 inhibitor: 0; Rad51 HR inh: -1; Wee1 degr inh: 0

Results for Cc1cc(C(=O)COC(=O)c2ccc(N)c([N+](=O)[O-])c2)c(C)n1-c1ccc2c(c1)OCO2 ?
FID counter: 0; RBBP9 inhibitor: 1; Rad51 HR inh: 2; Wee1 degr inh: 4

How did CSc1nc(C)c(C(=O)C[n+]2ccccc2)cc1C#N do in these assays?
FID counter: 9; RBBP9 inhibitor: 12; Rad51 HR inh: 5; Wee1 degr inh: 9.8*

How did CCOc1ccc(NC(=S)NNC(=O)CC(C)O)cc1 (configuration not stated) do in these assays?
FID counter: -2; RBBP9 inhibitor: 5; Wee1 degr inh: 0

Results for CCC1CN(C(=O)N2CCC(C(=O)Nc3ccccc3OC)CC2)c2ccccc2O1 (configuration not stated) ?
FID counter: -50

What do the screens show for `CCOC(=O)c1sc(-c2ccc(F)cc2)cc1N`?
FID counter: 1; RBBP9 inhibitor: -10; Rad51 HR inh: -2; Wee1 degr inh: 1

What do the screens show for `C#CCOCCOCCOCCNc1nc(N2CCN(C(=O)C([C@@H](C)CC)n3cc(C(N)CO)nn3)CC2)nc(N2CCN(C(=O)[C@H](CCC(=O)O)n3cc(C(N)Cc4ccc(O)cc4)nn3)CC2)n1` (some centres not stated)?
Rad51 HR inh: -12

What do the screens show for `CSc1nnc(NC(=O)c2ccc3c(c2)OCO3)s1`?
FID counter: -6

How did C=C(C)COc1ccc2c(C)c(CC(=O)N3C[C@H]4C[C@@H](C3)c3cccc(=O)n3C4)c(=O)oc2c1C do in these assays?
FID counter: -49

How did CCOc1ccc(S(=O)(=O)Nc2ccc(O)c(Sc3ncn[nH]3)c2)cc1 do in these assays?
FID counter: -3; RBBP9 inhibitor: 1; Wee1 degr inh: 29*

Results for COc1ccc(C)cc1N(C(=O)c1snc(C(N)=O)c1N)C(C(=O)NC1CCCC1)c1ccc(F)cc1 (configuration not stated) ?
FID counter: -29

What do the screens show for `CCCNC(=O)C1(CC2CC(c3ccccc3)=NO2)CCN(C(=O)Cc2ccc(F)cc2)CC1` (configuration not stated)?
Rad51 HR inh: -3

Results for Cc1ccc(C(CC(=O)c2ccco2)SCCO)cc1 (configuration not stated) ?
FID counter: -2; RBBP9 inhibitor: 3; Rad51 HR inh: 0; Wee1 degr inh: 11*

Results for CSc1nc(NCCCN(C)C)c2c3c(sc2n1)CN(C)CC3 ?
FID counter: 42*

What do the screens show for `CCCN(CCC)CCCNC(=O)CS(=O)Cc1nc(-c2ccc(OC)c(OC)c2)oc1C` (configuration not stated)?
FID counter: 11; RBBP9 inhibitor: -8; Rad51 HR inh: 3; Wee1 degr inh: 0

What do the screens show for `O=C(CN1CCN(c2ccc(F)cc2)CC1)Nc1ccc(S(=O)(=O)N2CCOCC2)cc1`?
FID counter: -30

What do the screens show for `COC(=O)C(=C/C=C/N1CCOCC1)C(=O)OC`?
FID counter: -3; RBBP9 inhibitor: -1; Rad51 HR inh: 0; Wee1 degr inh: 1

How did CCOC(=O)c1sc(-c2ccc(OC)cc2)cc1N do in these assays?
FID counter: -2; RBBP9 inhibitor: -4; Rad51 HR inh: -7; Wee1 degr inh: 11*

What do the screens show for `N#Cc1ccccc1Sc1ccccc1C(=O)N1CCOCC1`?
FID counter: -4; RBBP9 inhibitor: -5; Rad51 HR inh: 7; Wee1 degr inh: 0

Results for CC(c1ccccc1)n1c(N2CCN(C)CC2)nc2c1c(=O)[nH]c(=O)n2C (configuration not stated) ?
FID counter: -6

Results for CC(C)(C)C(=O)Nc1ccc(-c2csnn2)cc1 ?
FID counter: -2; RBBP9 inhibitor: -10; Wee1 degr inh: 11*

What do the screens show for `NC(=O)C1CCCN1S(=O)(=O)c1ccc2ccccc2c1` (configuration not stated)?
FID counter: -4

How did COc1cccc(NC(=O)CN(C)CC(=O)NC(C)c2ccccc2)c1 (configuration not stated) do in these assays?
FID counter: 0; RBBP9 inhibitor: -11; Rad51 HR inh: 2; Wee1 degr inh: 8.9*

How did CCOC(=O)c1c(NS(C)(=O)=O)sc2c1CCC(C)C2 (configuration not stated) do in these assays?
FID counter: -11; RBBP9 inhibitor: -10; Rad51 HR inh: 89*; Wee1 degr inh: 0

What do the screens show for `CCOC(=O)C1CCN(c2ncnc3c2nnn3Cc2ccccc2Cl)CC1`?
FID counter: -21; RBBP9 inhibitor: 0; Rad51 HR inh: 55*; Wee1 degr inh: 4

How did CC(=O)c1cccc(N(CC(=O)NC2CCCC2)C(=O)c2csnn2)c1 do in these assays?
FID counter: -6

How did Cc1cc(C)c(-c2c(O)c3cnn(-c4ccccc4)c3[nH]c2=O)c(C)c1 do in these assays?
FID counter: -5; RBBP9 inhibitor: -5; Wee1 degr inh: 8

What do the screens show for `CC1CCN(S(=O)(=O)c2ccc(C(=O)NNC(=O)C3CC3)cc2)CC1`?
FID counter: 1; RBBP9 inhibitor: -4; Rad51 HR inh: 5; Wee1 degr inh: 0

Results for Cc1cc(C)n(CC(=O)N/N=C/c2ccco2)n1 ?
FID counter: 2; RBBP9 inhibitor: -13; Rad51 HR inh: -5; Wee1 degr inh: 9.2*

What do the screens show for `O=C(Nc1nnc(-c2cccs2)o1)c1cc(-c2ccccc2)nc2ccccc12`?
FID counter: -34; RBBP9 inhibitor: -9; Wee1 degr inh: 9.5*

Results for O=C(NCc1ccccc1)C1CCN(S(=O)(=O)N2CCCCCC2)CC1 ?
FID counter: -19; RBBP9 inhibitor: -7; Rad51 HR inh: 3; Wee1 degr inh: 9.5*

Results for CCN(CC)C(=O)COc1ccc2c(-c3ccc(OC)cc3)cc(=O)oc2c1 ?
FID counter: -22

What do the screens show for `CCN(c1ccccc1)S(=O)(=O)c1cc(NC(=O)CSc2n[nH]c(=O)[nH]c2=O)ccc1Cl`?
FID counter: -20; RBBP9 inhibitor: -24; Rad51 HR inh: -8; Wee1 degr inh: 9.2*

Results for O=C(/C=C/c1ccc(Cl)c([N+](=O)[O-])c1)Nc1ccc(N2CCCC2)cc1 ?
FID counter: 2; RBBP9 inhibitor: -4; Rad51 HR inh: 55*; Wee1 degr inh: -2

How did CC(C)CC(=O)Nc1c2c(nn1-c1cccc(Cl)c1)CS(=O)(=O)C2 do in these assays?
FID counter: -9

What do the screens show for `COc1ccccc1N(CC(=O)NC1CCCCC1)S(=O)(=O)c1cccs1`?
FID counter: -28; RBBP9 inhibitor: 2; Rad51 HR inh: 8; Wee1 degr inh: 9.9*

What do the screens show for `Clc1ccc(-n2ncc3c(NCC4CCCO4)ncnc32)cc1` (configuration not stated)?
FID counter: 1; RBBP9 inhibitor: -6; Rad51 HR inh: 2; Wee1 degr inh: 9.6*

Results for Oc1ccc(/C=N/Nc2ccnc3cc(Cl)ccc23)c(O)c1O ?
FID counter: -19

Results for O=C(COC(=O)/C=C/c1ccc(Cl)cc1Cl)NCc1ccco1 ?
FID counter: -15; RBBP9 inhibitor: -11; Rad51 HR inh: 13; Wee1 degr inh: 9.7*

How did Cc1cc(C)c2c(n1)SCC(=O)N2CC(=O)Nc1c(C)cccc1C do in these assays?
FID counter: -13
